The source of these data is ChEMBL document CHEMBL1143378, “Inactivation of GABA transaminase by 3-chloro-1-(4-hydroxyphenyl)propan-1-one” (Bioorg Med Chem Lett, 2009).

Common to all, as to assay type: tissue-based
In assay [1] the target is T1, 4-aminobutyrate aminotransferase, mitochondrial (Rattus norvegicus, UniProt P50554). Briefly: Inhibition of GABA transaminase in rat brain by Kitz-Wilson plot. The gist of the method: (§1)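 GABA-T was isolated from rat brain. For time-dependent inactivation, log remaining activity was plotted against time at each inactivator concentration. Inverse slopes were then plotted against inverse inactivator concentration, and K_I and k_inact were taken from a Kitz–Wilson plot.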

Assay [2] concerns the target 4-aminobutyrate aminotransferase, mitochondrial (Rattus norvegicus) (UniProt P50554). Briefly: (§2) Activity of GABA transaminase in rat brain.
Assay [3] has as its target T1, 4-aminobutyrate aminotransferase, mitochondrial. The description is as §2.
The target of assay [4] is 4-aminobutyrate aminotransferase, mitochondrial (Rattus norvegicus) (UniProt P50554). Briefly: Ratio of Kinact to KI for GABA transaminase in rat brain. The gist of the method:
as §1

Assay [5] has the same target. Description: Inhibition of GABA transaminase in rat brain at 45 uM after 40 mins in presence of alpha-ketoglutarate. The gist of the method: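 Rat brain GABA-T was incubated with GABA, inhibitor (45 μM) and varying α-ketoglutarate concentrations together for 40 min before enzyme activity was measured.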
Assay [6] shares this target. Briefly: Inhibition of GABA transaminase in rat brain at 60 uM after 30 mins by gel filtration. The gist of the method:
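Rat brain GABA-T was incubated with 60 μM inhibitor at 25 °C for 30 min and an aliquot was assayed. The remaining mixture was passed through Sephadex G50 to remove small molecules and assayed again. An identical sample without inactivator served as control. Values are mean ± SEM, n = 6.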
Background: Size exclusion chromatography separates by hydrodynamic size, large species first.

For assay [7] the target is unchanged. Description: Inhibition of GABA transaminase in rat brain at 30 uM for 40 mins in presence of 30 mM alpha-ketoglutarate. The gist of the method:
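Rat brain GABA-T was preincubated with inhibitor (30 μM) for 40 min. Increasing concentrations of α-ketoglutarate, up to 30 mM, were then added and residual activity was measured. A no-inactivator control was run. Values are mean ± SEM, n = 6.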

SMILES strings stand for the structures. Active and inactive are the calls of the source. No cut-off for these calls is given here.

Chain of 4-aminobutyrate aminotransferase, mitochondrial (Rattus norvegicus) (P50554 28-500 limits assumed): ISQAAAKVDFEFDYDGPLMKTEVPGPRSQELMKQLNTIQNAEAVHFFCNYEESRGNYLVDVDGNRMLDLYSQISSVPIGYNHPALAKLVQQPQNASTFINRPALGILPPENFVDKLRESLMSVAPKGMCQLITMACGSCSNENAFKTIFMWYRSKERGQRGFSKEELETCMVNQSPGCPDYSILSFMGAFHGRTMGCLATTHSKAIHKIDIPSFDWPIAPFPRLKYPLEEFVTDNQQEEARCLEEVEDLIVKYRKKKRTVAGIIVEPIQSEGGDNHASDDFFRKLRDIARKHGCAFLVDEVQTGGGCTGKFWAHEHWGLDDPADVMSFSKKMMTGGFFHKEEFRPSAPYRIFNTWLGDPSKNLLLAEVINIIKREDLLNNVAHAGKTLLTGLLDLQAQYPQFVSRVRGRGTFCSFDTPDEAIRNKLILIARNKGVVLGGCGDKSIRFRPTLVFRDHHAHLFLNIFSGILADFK
T1 sequence (P50554 whole entry): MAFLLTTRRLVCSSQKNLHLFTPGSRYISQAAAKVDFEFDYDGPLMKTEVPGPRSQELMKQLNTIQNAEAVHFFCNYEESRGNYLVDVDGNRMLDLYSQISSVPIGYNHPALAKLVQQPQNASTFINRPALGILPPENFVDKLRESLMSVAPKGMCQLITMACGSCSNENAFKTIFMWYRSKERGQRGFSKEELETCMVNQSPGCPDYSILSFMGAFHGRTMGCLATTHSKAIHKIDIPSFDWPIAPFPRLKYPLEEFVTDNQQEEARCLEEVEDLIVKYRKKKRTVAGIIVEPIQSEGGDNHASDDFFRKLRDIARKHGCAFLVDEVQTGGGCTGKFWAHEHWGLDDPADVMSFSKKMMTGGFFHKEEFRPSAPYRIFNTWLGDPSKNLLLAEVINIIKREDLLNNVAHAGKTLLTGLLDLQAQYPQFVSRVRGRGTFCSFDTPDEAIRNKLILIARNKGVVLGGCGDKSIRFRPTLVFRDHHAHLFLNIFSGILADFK

For orientation: IC50 means the concentration that inhibits the measured activity by half. A higher IC50 goes with weaker potency. One may read the Ki as a measure of affinity in units of concentration, obtained from inhibition or displacement. In assay [1], `O=C(CCCl)c1ccc(O)cc1` had an IC50 of 3.99 µM. The Kinact in assay [2] amounted to 0.0457 min⁻¹. This compound also came in with a Ki in assay [3] of 24.3 µM. In addition, the Ratio in assay [4] was found to be 1.88. For the same compound, in assay [5], the result was inactive. Besides, the outcome in assay [6] and in assay [7] was Active.

In turn, `O=Cc1ccc(O)cc1` [4-HYDROXYBENZALDEHYDE] gave an IC50 in assay [1] of 16.5 µM.
